tolC growth inh – growth inhibitors of E. coli tolC mutant, primary screen, strain BW25113 ΔtolC::kan, 384-well; OD615; growth inhibition, % at 10 µM (by protocol); hit rate 2.2% among 65,000;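 active = growth inhibition at or above a cutoff equal to the mean over every tested compound plus 3 SD, cut at about 60% in these data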;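 note: growth measured after 20 h incubation at 37 °C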
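signal = optical density read at 615 nm | test system = E. coli ΔtolC::kan strain BW25113 | timing = 20 h compound exposure of bacteria at 37 °C | buffer or medium = LB medium plus 50 µg/mL kanamycin | compound dosing = 10 µM final, single dose | evaluation = % inhibition of E. coli growth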
HePTP inh – inhibitors of human HePTP phosphatase, primary screen, biochemical, absorbance, leukemia target; recombinant HePTP phosphatase activity, OD absorbance; Tyrosine-protein phosphatase non-receptor type 7 (Homo sapiens), P35236; hit rate 0.64% among 110,000; inhibition, % at 20 µM; in the data active = inhibition above about 50%;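 note: plate controls were vehicle for no effect and reference inhibitor for full effect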
Target sequence (P35236 whole entry, looked up): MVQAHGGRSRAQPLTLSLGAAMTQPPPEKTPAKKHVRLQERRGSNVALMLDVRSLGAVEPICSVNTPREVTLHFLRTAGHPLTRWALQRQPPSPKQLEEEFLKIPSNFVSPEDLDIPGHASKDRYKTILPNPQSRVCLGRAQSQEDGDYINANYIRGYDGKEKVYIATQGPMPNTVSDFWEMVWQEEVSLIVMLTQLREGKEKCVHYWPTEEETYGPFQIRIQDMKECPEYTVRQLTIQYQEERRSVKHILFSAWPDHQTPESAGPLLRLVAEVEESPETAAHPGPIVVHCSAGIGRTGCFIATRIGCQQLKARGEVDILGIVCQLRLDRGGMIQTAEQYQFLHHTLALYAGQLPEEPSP
PostGolgi ctrl – growth inhibition of yeast control strain, primary screen, counter-screen for post-Golgi transport modulator project; efflux-deficient yeast background strain, growth absorbance A615, 16 h; hit rate 5% among 98,000; inhibition, % at 10 µM
PLAP act – PLAP enzyme activators, biochemical, luminescence, HTS; Alkaline phosphatase, placental type (Homo sapiens), P05187; purified PLAP enzyme, luminescent substrate read-out; hits give high values; activation fold at 20 µM; hit rate 1.2% among 96,000; in the data active = activation fold above about 2
PostGolgi yeast – phenotypic screen on post-Golgi transport, primary screen | post-Golgi transport phenotypic cell assay | inhibition, % at 10 µM | hit rate 0.9% among 98,000;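 note: yeast cells grown in 1536-well plates; yeast grown about 18 h at 30C before absorbance read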
Ecoli WT expand – growth inhibitors of wild-type E. coli, primary screen, strain BW25113, expanded library, OD600; OD600 absorbance; growth inhibition, % at 100 µM; hit rate 0.15% among 98,000; AID 710, 2007;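 active = growth inhibition above about 50% at one test dose, limit read from the data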;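 note: growth measured after 20 h incubation at 37 °C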
Numbers without * were called inactive; · = not tested or not shown. Compounds with a hit are over-represented: about 5.4% of the library has one in this group of screens. Cut-off read from the data, not from the text of the source, unless noted: active = inhibition above about 30%; inactive = the rest.

SMILES | tolC growth inh | HePTP inh | PostGolgi ctrl | PLAP act | PostGolgi yeast | Ecoli WT expand
COc1ccc(-n2nnnc2C(Cl)(Cl)c2nnnn2-c2ccc(OC)cc2)cc1 | · | 1 | · | · | · | ·
Cc1cccc(C)c1NC(=O)C(NC=O)c1ccccc1Cl (stereo not given) | · | · | 31* | 1.1 | 7 | -3
O=C1Nc2ccccc2C1=Cc1nc2ccccc2c(=O)n1-c1cccc2ccccc12 | · | -2 | · | · | · | ·
Cc1noc(C)c1S(=O)(=O)Nc1ccc(C(=O)NC2CCCCC2)cc1 | 13 | -2 | 5 | 1 | 0 | 4
O=C(Nc1ccc(OC(F)(F)F)cc1)c1ccc([N+](=O)[O-])cc1 | · | 9 | · | · | · | ·
COc1cc2c(C(=O)Nc3ccc4c(c3)OCO4)cn(CC(C)C)c(=O)c2cc1OC | -8 | 6 | 1 | 2.4* | -3 | -1
Cc1ccc(C)c(COc2ccc3c4c(c(=O)oc3c2C)CCC4)c1 | · | 1 | · | · | · | ·
O=C1CN(C(=O)c2cc(Br)c(Br)s2)c2ccccc2N1 | · | · | 37* | 1.1 | -3 | -4
Cc1onc(-c2c(Cl)cccc2Cl)c1C(=O)N/N=C(\N)COc1ccc(Cl)cc1 | · | · | 32* | 1.4 | 2 | 25
Cc1[nH]n2c(=O)cc(C(C)(C)C)nc2c1-c1ccccc1 | 100* | 11 | 6 | 1.5 | -3 | 11
Nc1ccc(C(c2ccccc2)c2ccc(N)cc2)cc1 | · | 5 | · | · | · | ·
NS(=O)(=O)c1ccc(N2N=C(c3ccccc3)CC2c2ccc(F)cc2)cc1 (stereo not given) | · | · | 50* | 1.7 | 14 | -12
CCN(CCNC(=O)C1CCN(Cc2nc(-c3cccc(Cl)c3)oc2C)CC1)c1ccccc1 | 65* | 8 | 25 | 2* | -1 | 9
COCCN1C(=O)C(=O)/C(=C(/O)c2ccccc2)C1c1cccc(OC)c1 (stereo not given) | · | -2 | · | · | · | ·
CCCCn1c(N)c(N(CCC(C)C)C(=O)CSc2nnc3ccccn23)c(=O)[nH]c1=O | -11 | 11 | 7 | 0.9 | 3 | -2
O=C(c1ccc(N(Cc2ccc([N+](=O)[O-])cc2)Cc2ccc([N+](=O)[O-])cc2)cc1)C(F)(F)F | · | 10 | · | · | · | ·
CCc1ccc(S(=O)(=O)NCc2cn3c(C)csc3n2)s1 | 3 | -1 | -2 | 1.5 | -6 | -4
CCCc1cc(-c2nc(N)ncc2-c2ccc3c(c2)OCCCO3)c(O)cc1OC | 1 | 5 | 40* | 1.4 | -12 | -6
Cc1cc(OCCCCN2CCC(C)CC2)ccc1Cl | · | 6 | · | · | · | ·
CCCN(CCC)c1ncnc2nc[nH]c12 | -5 | 1 | 11 | 2.3* | -13 | 4
Cc1cc([N+](=O)[O-])ccc1-c1ccc(/C=C2/C(=O)NC(=S)N(c3ccc(Cl)cc3)C2=O)o1 | · | -2 | · | · | · | ·
CCOC(=O)c1c(NC(=O)CN2CCCCC2)sc2c1CCN(C(=O)OCC)C2 | 96* | -1 | 13 | 1.5 | 13 | -5
Cc1ccc2c(C)nc(Nc3nc(CSc4nc5ccccc5[nH]4)cc(=O)[nH]3)nc2c1 | · | · | 19 | 2.2* | 2 | -12
CC1(C)CC(=O)C2=C(C1)N=c1s/c(=C/c3ccc(F)c(F)c3)c(=O)n1C2c1ccc(F)cc1 (stereo not given) | · | · | 31* | 1.2 | 23 | 0
CCOC(=O)N1CCN(C(=O)c2cc3sccc3n2C)CC1 | 2 | -4 | 2 | 1.3 | -1 | 0
SMILES | tolC growth inh | HePTP inh | PostGolgi ctrl | PLAP act | PostGolgi yeast | Ecoli WT expand
Cc1nn(Cc2ccc(Cl)c(Cl)c2)c(C)c1NC(=O)c1cn(-c2ccccc2)nc1-c1ccccc1 | · | · | 2 | 2.7* | 6 | -7
COc1ccccc1N1CCN(C(=O)Nc2cccc(Cl)c2)CC1 | · | · | 11 | 0.8 | 12 | 2
O=C(COc1ccc2ccccc2c1Br)N1CCN(c2ccccn2)CC1 | 93* | -4 | 37* | 1.1 | -14 | -15
Cc1cc(C)c2c3c(sc2n1)C(c1cccc(F)c1)C(C#N)=C(N)O3 (stereo not given) | · | · | 74* | 0.7 | 19 | -2
COc1cc(/C=C/c2cc(C(F)(F)F)[nH]c(=O)n2)ccc1OCc1ccc(Cl)cc1Cl | · | -1 | · | · | · | ·
O=C(NCc1ccco1)c1cc2sccc2n1Cc1ccccc1 | 77* | 2 | · | · | · | ·
COCCn1nnnc1C(c1ccccc1OC)N1CCN(c2ccccc2)CC1 (stereo not given) | 5 | -8 | 3 | 1.3 | -2 | -8
CC(C)(C)n1nc(-c2ccc(F)cc2)c2c(N)ncnc21 | · | · | 57* | 1 | -16 | -3
O=C(NCCN1CCOCC1)c1cc(-c2ccc(F)cc2)on1 | -15 | 0 | 0 | 1.1 | 11 | 5
CSc1nc2ccc(NS(=O)(=O)c3ccc4c(c3)OCCO4)cc2s1 | 100* | 1 | 32* | 1.2 | 8 | -10
COc1ccc(OC)c(NC(=O)c2ccc(OC)cc2OC)c1 | · | 1 | · | · | · | ·
O=C(Nc1ccc(S(=O)(=O)N2CCc3ccccc32)cc1)c1cccc([N+](=O)[O-])c1 | · | -3 | · | · | · | ·
O=C1NC(=O)/C(=C\c2ccc(Sc3ccc(Cl)cc3)o2)N1 | · | · | -4 | 1.2 | 0 | -18
O=C(Cc1ccc(Br)cc1)Nc1ccc(Cl)c([N+](=O)[O-])c1 | · | -12 | · | · | · | ·
CN(Cc1ccccc1)Cc1nc2c(c(=O)n(C)c(=O)n2C)n1Cc1ccccc1Cl | 5 | -4 | 40* | 1.5 | 1 | -9
C=CC(=O)NC(NC(=O)C=C)c1cccc([N+](=O)[O-])c1 | · | 3 | · | · | · | ·
COc1cc(CNc2ccccc2Oc2cc(=O)n(C)c(=O)n2C)cc(OC)c1OC | · | · | 8 | 1.5 | 0 | 3
COc1ccccc1C(=O)Nc1ccc2oc(-c3ccncc3)nc2c1 | · | 12 | · | · | · | ·
O=C(CSc1ccccn1)Nc1ccc2c(c1)C(=O)c1ccccc1C2=O | · | 105* | · | · | · | ·
Cc1nc2ncnn2c(N2CCN(c3cccc(C(F)(F)F)c3)CC2)c1C | 42 | 4 | 19 | 2* | 2 | 7
CCC1(C)CC(CC#N)(c2ccccc2OC)CCO1 (stereo not given) | · | 104* | · | · | · | ·
O=C(Cc1cccs1)N(Cc1cccs1)C1(C(=O)NC2CCCCC2)CCCCC1 | · | · | 31* | 1.1 | 1 | -5
O=[N+]([O-])c1cc(Cl)ccc1NCCCNS(=O)(=O)c1ccccc1 | · | -1 | · | · | · | ·
CC(C)C(c1nnnn1Cc1ccco1)N1CCN(c2nc3ccccc3s2)CC1 (stereo not given) | 16 | 7 | 41* | 0.9 | 5 | -1
COc1ccccc1N1CCN(C(=O)c2cc(C3CC3)on2)CC1 | 2 | 5 | 3 | 1.3 | 9 | -4
CCC1(C)CC(CC(=O)O)(c2ccccc2OC)CCO1 (stereo not given) | -9 | 5 | 2 | 1.1 | 15 | 4
O=C(O)c1cc(-c2ccc(/C=N/n3cnnc3)o2)ccc1O | · | 103* | · | · | · | ·
Cc1ccc(S(=O)(=O)N2CCC(C(=O)N3Cc4ccccc4C3)CC2)cc1 | 22 | 6 | 37* | 1.1 | 15 | 2
COC(=O)c1sccc1NC(=O)CSc1ccccc1NS(=O)(=O)c1ccc(Br)cc1 | · | · | 32* | 1.5 | -20 | -15
Cc1cc(C)c(S(=O)(=O)N(CC(=O)N2CCCC2)C2CCCCC2)c(C)c1 | 23 | 6 | 25 | 1.6 | -3 | 4
